High-throughput results as filed in PubChem.
In the library only some 3% were active in any assay of this set; here they are far more common.
Myeloid diff 2 – induction of myeloid progenitor differentiation, primary screen, cell-based, flow cytometry, MLPCN library; ER-HoxA9 myeloid progenitors, lysozyme-GFP differentiation; calls only at 10 µM; 360,000 tested, 1% active;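 active = normalized GFP-positive differentiation at or above the plate's own cutoff, the solvent-only control mean plus 3 SD; inconclusive = no clear call, values can overlap the other calls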;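 note: cells exposed to compound for four days before flow analysis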
HNF4A DNA FP – change in binding of human HNF4A to DNA, primary screen, biochemical, fluorescence polarization, FITC-DNA. Hepatocyte nuclear factor 4-alpha (Homo sapiens), P41235. 1 h. activity change, % at 10 µM. 360,000 tested, 0.3% active. AID 1224865, 2016; in the data active = activity change above about 30%, passing the limit was not always enough
Target sequence (P41235 whole entry, looked up): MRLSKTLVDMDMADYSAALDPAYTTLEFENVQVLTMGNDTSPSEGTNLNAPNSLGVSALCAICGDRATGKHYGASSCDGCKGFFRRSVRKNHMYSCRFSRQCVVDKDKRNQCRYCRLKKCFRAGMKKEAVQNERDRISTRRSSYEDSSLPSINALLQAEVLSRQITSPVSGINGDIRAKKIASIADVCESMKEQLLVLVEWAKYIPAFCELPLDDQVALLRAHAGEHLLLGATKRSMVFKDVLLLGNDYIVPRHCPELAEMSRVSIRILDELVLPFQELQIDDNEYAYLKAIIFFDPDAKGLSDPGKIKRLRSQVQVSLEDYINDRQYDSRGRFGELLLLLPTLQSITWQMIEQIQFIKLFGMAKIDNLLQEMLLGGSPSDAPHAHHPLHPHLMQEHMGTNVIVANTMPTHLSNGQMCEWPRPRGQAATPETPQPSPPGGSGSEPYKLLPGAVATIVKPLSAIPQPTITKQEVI
DSG3 Ab inh – inhibitors of pemphigus antibody binding to DSG3, primary screen, biochemical, bead-based, flow cytometry, scFv-GFP. DSG3-coupled beads, scFv-anti-DSG3-GFP binding; active compounds read low. binding (percent of control), % at 10 µM. 310,000 tested, 0.48% active. AID 588358, 2011;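 active = binding more than 3 SD below its plate's average and above zero; inconclusive = below that plate limit but binding exactly zero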;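 note: hits lower antibody fragment binding to DSG3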
H9c2 protect – cardioprotection against H2O2-induced cell death, primary screen, uHTS, H9c2 cells, ATPLite luminescence; H9c2 cardiomyocytes, H2O2 injury protection, 2 h; protection from H2O2 cell death, % at 20 µM; 360,000 tested, 0.63% active; AID 588492, 2011;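 active = compounds giving at least 50% protection of heart cells from peroxide-induced death in the single-dose screen, raw or plate-pattern-corrected value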;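 note: 0% = DMSO wells with peroxide and 100% = DMSO wells without peroxide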
SENP1 FRET inh – human SENP1 catalytic domain inhibitors, primary screen, biochemical, FRET, uHTS. Sentrin-specific protease 1 (Homo sapiens), Q9P0U3. recombinant SENP1 catalytic domain, CyPet-SUMO1-YPet FRET cleavage. inhibition, % at 10 µM. 360,000 tested, 0.21% active. AID 624204, 2012;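 active = inhibition at least 30% at 10 µM, raw YFP signal under a set limit, fluorescence ratio 0.5 to 1.5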;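 note: 0% = enzyme with DMSO and 100% = no enzyme wells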
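Test system: human SENP1 catalytic domain; medium: Tris pH 8 buffer plus EDTA, NaCl, BME, BSA, NP40, catalase; incubation: 50 min reaction at room temperature; technique: FRET, CFP and YFP emission; controls: no-enzyme low control and enzyme-plus-DMSO high control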
Granule exo inh – LAMP-1 surface exposure blockers, TALL-104 cells – cell-based, flow cytometry, MLPCN library, primary screen | TALL-104 LAMP-1 surface exposure; cells stimulated with thapsigargin and PMA | inhibition, % at 10 µM | 360,000 tested, 0.66% active;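 active = inhibition above about 55%, limit read from the data; inconclusive = no clear call, values can overlap the other calls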
Numbers without * were called inactive; i = inactive; ? = inconclusive; . = no result given; + = active, no number; ! = not active in a repeat.

SMILES	Myeloid diff 2	HNF4A DNA FP	DSG3 Ab inh	H9c2 protect	SENP1 FRET inh	Granule exo inh
COc1ccc(Cl)cc1NC(=O)C1CC(=O)N(C2CCCCC2)C1 (centres undefined)	+	1	96	0	2	3
O=C(CN1C(=O)C(=O)c2ccccc21)NCCc1ccccc1	i	-2	100	8	-2	1
O=C(CN1CCN(S(=O)(=O)c2ccc(F)cc2)CC1)Nc1ccc(F)cc1F	+	5	108	10	0	-2
O=C(/C=C/c1cc[n+](CC(=O)c2ccc3cccc4c3c2CC4)cc1)c1ccc2cccc3c2c1CC3	+	178	63*	-13	-35	70*
CC(=O)Nc1cccc(-c2ccnc3c2CC(C(=O)NCc2cccc(Cl)c2)O3)c1 (centres undefined)	+	0	.	-1	-2	17
COc1ccc2cc(-c3cc(C(=O)OCC(=O)NC4CCS(=O)(=O)C4)c4ccccc4n3)ccc2c1 (centres undefined)	i	1	4.6*	-16	-33	4
Fc1ccc(-c2cn(-c3ccccc3)c3[n+]2CCS3)cc1	+	0	115	-4	0	-1
Cc1nc(N2CCN(c3ccc(Cl)cc3)CC2)[nH]c(=O)c1C	i	2	121	2	-2	-4
COc1ccc(Nc2cc(C)nc(N3CCN(C(=O)c4ccc5c(c4)OCO5)CC3)n2)cc1	i	-6	99	10	1	1
Nc1cccc(C(=O)c2ccccc2C(=O)O)c1	i	1	78*	0	4	1
CCN(C(=O)COC(=O)c1ccc([N+](=O)[O-])o1)c1cccc2ccccc12	i	-3	.	7	1	-1
O=C(N/N=C/c1ccccn1)c1ccccc1	i	1	113	19	-2	3
CCN(CC)c1ccc(C(=O)NN)cc1	+	2	93	13	-1	1
Cc1nc(SCc2nc3c([N+](=O)[O-])cccc3[nH]2)c2oc3ccccc3c2n1	i	4	32*	5	3	6
CN1CCC[C@H]1CCNc1ccc2c(=O)c3ccccc3n(C)c2c1	+	6	150	20	-23	-2
CCOC(=O)[C@@H]1[C@H]2COc3ccccc3[C@H]2N2C(=O)N(c3ccc(Cl)cc3)C(=O)[C@]12C	i	9	95	-6	-1	-15
Cc1cccn2c(=O)c(/C=C(\C#N)C(=O)NCc3ccco3)c(N3CCCCCC3)nc12	i	3	106	13	-127	19
Cc1cccc(NC(c2ccc(O)cc2)c2ccc3ccc(C)nc3c2O)n1 (centres undefined)	i	-6	110	92*	1	19
O=S(=O)(c1ccc(Br)cc1)N1CCN(c2cc(-c3ccccc3)nc3ncnn23)CC1	i	-2	96	-6	1	1
CN(C(=O)CCOc1ccccc1)c1c(N)n(Cc2ccccc2)c(=O)[nH]c1=O	i	1	63*	4	4	15
CC1(C)c2[nH]c3ccccc3c2C[C@@H]2C(=O)N(c3cc(F)ccc3F)C(=O)N21	i	-1	101	1	-18	-4
CC(=O)c1ccc(C(=O)Nc2ccc(N3CCOCC3)cc2)cc1	i	-3	108	-1	2	7
Cc1cccc(N(CC(=O)NC2CCCC2)C(=O)CCC(=O)Nc2ccccn2)c1	i	-2	117	7	2	?
CC1=NN(c2ccccc2)C(=O)/C1=C\C=C1/N(C)c2ccccc2C1(C)C	i	109*	109	-3	48*	0
COc1cccc(NC(=S)N(CCC(C)C)C2CCN(C(C)=O)CC2)c1	i	2	93	4	8	2
SMILES	Myeloid diff 2	HNF4A DNA FP	DSG3 Ab inh	H9c2 protect	SENP1 FRET inh	Granule exo inh
Cc1nc2ccccc2c(=O)n1/N=C/c1c(O)ccc2oc3c(c12)CCCC3	i	0	95	100*	29	-1
COc1ccc(C(CNc2nc(-c3cccnc3)nc3ccccc23)N(C)C)cc1 (centres undefined)	i	1	124	12	-7	41
CC12CCC3c4ccc(O)cc4CCC3C1CC(O)C2O (centres undefined)	i	-1	46*	2	-2	-8
O=C1c2c(O)cccc2C(C2OC(CO)[C@@H](O)[C@H](O)[C@H]2O)c2cc(CO)cc(O)c21 (some centres undefined)	i	-14	105	-2	10	-5
COc1cccc(N/C=C(\C#N)c2ccc(OCCCF)cc2)c1	i	-1	73*	-6	1	4
Cc1cc(C)cc(N(CC(=O)N2CCc3ccccc32)S(=O)(=O)c2c(C)noc2C)c1	i	-2	101	-1	0	-4
O=c1[nH]c(N2CCN(c3ccccc3)CC2)nc2c1CCC2	i	2	106	51*	1	-3
O=C(N/N=C/c1cc([N+](=O)[O-])ccc1O)c1cccc(NC(=O)c2cccc(Cl)c2)c1	?	-9	70	56*	-31	2
CCCc1cc(-c2ccc(O)c(OCC)c2)c(C#N)c(N)n1	i	5	.	-1	-4	5
COc1ccc(S(=O)(=O)Nc2c(C)nn(C)c2C)cc1Br	i	-2	.	-7	1	7
COc1ccc(CC(=O)N(C)c2ccccc2)cc1S(=O)(=O)N1CCOCC1	i	0	99	4	0	-4
O=C1OC(Nc2ccc3c(c2)OCO3)c2ccccc21 (centres undefined)	+	1	83	18	0	1
O=C(CNC(=S)NC(=O)c1ccc(Br)o1)c1ccccc1	+	-3	97	-6	0	-4
CC(C)(C=O)C1=CC(=O)c2ccccc2C1=O	?	-5	83	-32	3	91*
CC(=O)Oc1ccc2c(C)cc(=O)oc2c1	i	-2	103	61*	-122	3
